By Ki is commonly meant the dissociation constant of the complex between target and ligand, obtained from inhibition or displacement. What is called IC50 is the concentration that inhibits the measured activity by half. As usually defined, the EC50 is the concentration that produces a half-maximal response.

In test [1] the target is T1, D(2) dopamine receptor (Homo sapiens, UniProt P14416). Description: Displacement of [3H]-Raclopride from recombinant human dopamine D2 receptor expressed in HEK293T cell membranes after 1 hr by liquid scintillation counting. The method, boiled down:
(§1)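 Membranes (20 µg) from HEK293T cells stably expressing D2R, or D2R with mGluR5. Incubated with 2.0 nM [3H]raclopride and unlabeled ligand (0.1 nM-10 µM) for 1 h at 37 °C in 50 mM Tris-HCl pH 7.4 containing NaCl, KCl, MgCl2, CaCl2 and EDTA. Nonspecific binding defined with 1 µM haloperidol. Counted by scintillation; Ki by Cheng-Prusoff; three independent assays.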
In general terms: In a radioligand displacement assay an active substance lowers the binding of a labelled ligand.

Test [2] deals with T2, Metabotropic glutamate receptor 5 (Homo sapiens, UniProt P41594). In words: Displacement of [3H]MPEP from recombinant mGluR5a (unknown origin) expressed in HEK293T cell membranes co-expressing human dopamine D2 receptor after 1 hr by liquid scintillation counting. A digest of the protocol:
(§2)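 Membranes (20 µg) from cells stably expressing mGluR5, with or without D2R. Incubated with 3.0 nM [3H]MPEP and unlabeled ligand (0.1 nM-100 µM) in 50 mM Tris-HCl/2 mM MgCl2, pH 7.4, for 1 h at 25 °C. Nonspecific binding defined with 10 µM MPEP. Filtration and scintillation counting; Ki via Cheng-Prusoff; three independent assays in duplicate.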

Test [3] deals with T2, Metabotropic glutamate receptor 5. In words: Antagonist activity at mGluR5 (unknown origin) expressed in HEK293T cells assessed as inhibition of L-Glu-induced MAPK phosphorylation preincubated for 30 mins followed by agonist stimulation for 10 mins by Western blot analysis. In kind it is functional, cell-based. A digest of the protocol: (§3)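 Cells stably expressing mGluR5 alone or with D2R, seeded at 400,000 per well, serum-starved overnight at about 70% confluence. Ligand pretreatment at 1 nM-10 µM for 30 min at 37 °C, then 10 µM L-glutamate for 7-10 min. RIPA lysates run on western blot; phospho-p44/42 MAPK signal normalized to total p44/42 MAPK. Mean ± SEM of three independent experiments.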

For test [4], the target named is T1, D(2) dopamine receptor. Description: Displacement of [3H]-Raclopride from recombinant human dopamine D2 receptor expressed in HEK293T cell membranes co-expressing mGluR5a (unknown origin) after 1 hr by liquid scintillation counting. A digest of the protocol:
as §1

The target in test [5] is T2, Metabotropic glutamate receptor 5. In words: Displacement of [3H]MPEP from recombinant mGluR5 (unknown origin) expressed in HEK293T cell membranes after 1 hr by liquid scintillation counting. The method, boiled down:
as §2

Test [6] concerns the target T3, D(2) dopamine receptor/Metabotropic glutamate receptor 5 (Homo sapiens, UniProt P14416+P41594). Description: Antagonist activity at human dopamine D2 receptor /mGluR5a (unknown origin) expressed in HEK293T cells assessed as inhibition of L-Glu-induced MAPK phosphorylation preincubated for 30 mins followed by agonist stimulation for 10 mins by Western blot analysis. In kind it is cell-based. A digest of the protocol:
as §3

The target in test [7] is T1, D(2) dopamine receptor. In words: Agonist activity at human dopamine D2 receptor expressed in HEK293T cells assessed as reduction in forskolin-induced cAMP accumulation preincubated for 15 mins followed by forskolin addition by GloSensor-based assay. Type of test: functional, cell-based. In general terms: cAMP levels reflect the balance of adenylyl cyclase and phosphodiesterase activity.

Test [8] has as its target T3, D(2) dopamine receptor/Metabotropic glutamate receptor 5. In words: Agonist activity at human dopamine D2 receptor /mGluR5a (unknown origin) expressed in HEK293T cells assessed as reduction in forskolin-induced cAMP accumulation preincubated for 15 mins followed by forskolin addition by GloSensor-based assay. In kind it is functional, cell-based.

T2 sequence (P41594 whole entry): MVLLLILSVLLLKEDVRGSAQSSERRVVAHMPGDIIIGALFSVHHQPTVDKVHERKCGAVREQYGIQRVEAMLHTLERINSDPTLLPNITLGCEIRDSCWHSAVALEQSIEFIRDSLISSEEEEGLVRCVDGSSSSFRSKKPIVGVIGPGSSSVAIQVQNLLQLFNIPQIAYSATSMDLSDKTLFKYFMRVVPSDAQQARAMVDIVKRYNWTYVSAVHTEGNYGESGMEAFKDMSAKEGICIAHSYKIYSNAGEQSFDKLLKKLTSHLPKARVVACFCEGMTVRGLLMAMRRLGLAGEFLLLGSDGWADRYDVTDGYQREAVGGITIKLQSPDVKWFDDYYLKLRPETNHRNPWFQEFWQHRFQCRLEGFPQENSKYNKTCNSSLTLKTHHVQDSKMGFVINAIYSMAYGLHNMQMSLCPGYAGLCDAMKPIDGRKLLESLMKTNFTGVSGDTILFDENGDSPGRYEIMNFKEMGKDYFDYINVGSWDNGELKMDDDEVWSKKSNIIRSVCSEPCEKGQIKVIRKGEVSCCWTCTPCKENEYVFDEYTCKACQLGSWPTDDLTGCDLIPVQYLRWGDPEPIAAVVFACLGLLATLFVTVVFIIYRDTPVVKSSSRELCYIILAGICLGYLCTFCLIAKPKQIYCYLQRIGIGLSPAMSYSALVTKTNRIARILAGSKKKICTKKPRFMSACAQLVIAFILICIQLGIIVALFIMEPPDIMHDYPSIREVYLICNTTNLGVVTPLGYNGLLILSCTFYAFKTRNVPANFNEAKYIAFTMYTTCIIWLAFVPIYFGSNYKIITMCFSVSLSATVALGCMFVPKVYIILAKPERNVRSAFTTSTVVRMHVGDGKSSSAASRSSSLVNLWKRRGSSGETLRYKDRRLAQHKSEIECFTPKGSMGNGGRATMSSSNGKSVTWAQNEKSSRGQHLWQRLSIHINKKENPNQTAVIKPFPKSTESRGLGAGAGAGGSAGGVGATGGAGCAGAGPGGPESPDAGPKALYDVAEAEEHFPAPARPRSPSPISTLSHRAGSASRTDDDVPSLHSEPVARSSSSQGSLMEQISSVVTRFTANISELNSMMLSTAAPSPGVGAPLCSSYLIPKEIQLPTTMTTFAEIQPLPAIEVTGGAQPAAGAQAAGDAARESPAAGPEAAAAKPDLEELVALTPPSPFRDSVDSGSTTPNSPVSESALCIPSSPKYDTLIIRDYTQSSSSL
T3 sequence (P14416 whole entry): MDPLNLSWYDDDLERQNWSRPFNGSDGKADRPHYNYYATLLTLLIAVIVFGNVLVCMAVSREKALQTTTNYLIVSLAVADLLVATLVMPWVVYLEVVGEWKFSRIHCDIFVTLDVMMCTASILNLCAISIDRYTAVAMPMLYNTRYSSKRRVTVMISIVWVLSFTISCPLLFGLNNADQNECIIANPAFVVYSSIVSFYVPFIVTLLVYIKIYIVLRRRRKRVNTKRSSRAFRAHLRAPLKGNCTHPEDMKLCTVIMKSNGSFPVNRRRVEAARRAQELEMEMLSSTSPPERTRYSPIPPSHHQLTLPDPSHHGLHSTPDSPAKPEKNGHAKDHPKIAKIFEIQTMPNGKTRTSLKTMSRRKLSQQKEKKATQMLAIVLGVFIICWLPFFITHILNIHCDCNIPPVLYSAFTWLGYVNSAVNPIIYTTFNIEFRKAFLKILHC
T3 sequence (P41594 whole entry): as the sequence (P41594 whole entry) above
T1 sequence (P14416 whole entry): as the sequence (P14416 whole entry) above

Regarding `COc1cc(CN2CCN(c3ccccc3OC)CC2)ccc1OCc1cn(CCCCCCCCN(C)CCCCCNC(=O)COc2cncc(C#Cc3csc(C)n3)c2)nn1`, the Ki on D(2) dopamine receptor [1] was 132 nM; in test [2] it was 1300 nM; on D(2) dopamine receptor [4], 45 nM; in test [5] it was 1000 nM. Moreover, the values for the IC50 in test [3] and in test [6] were 110 nM and 1800 nM, respectively.
`CCCN(CCc1ccc(NC(=O)CCc2cn(CCCCCCCCN(C)CCCCCNC(=O)COc3cncc(C#Cc4csc(C)n4)c3)nn2)cc1)C1CCc2c(O)cccc2C1` (stereo unspecified): the Ki at D(2) dopamine receptor [1] worked out at 50 nM; in test [2] it was 1100 nM; on D(2) dopamine receptor [4], 13 nM; in test [5] it was 2300 nM. Further, the EC50 at D(2) dopamine receptor [7] (read-out: EC50) was found to be 3.3 nM; in test [8] (read-out: EC50), 1.5 nM. Further, the IC50 in test [3] was determined as 170 nM; in test [6], 620 nM.
Regarding `CCCN(CCc1ccc(NC(=O)CCc2cn(CCCCCCCCCCN(C)CCCCCNC(=O)COc3cncc(C#Cc4csc(C)n4)c3)nn2)cc1)C1CCc2c(O)cccc2C1` (stereo unspecified), the Ki is 79 nM on D(2) dopamine receptor [1] and 171 nM on D(2) dopamine receptor [4]. The EC50 on D(2) dopamine receptor [7] (read-out: EC50) is 5.5 nM; in test [8] (read-out: EC50), 32 nM. Moreover, in test [3], the IC50 is 320 nM.
Consider `C#CCCC(=O)Nc1ccc(CCN(CCC)C2CCc3c(O)cccc3C2)cc1` (stereo unspecified), for which the Ki stood at 17 nM on D(2) dopamine receptor [1] and 19 nM at D(2) dopamine receptor [4]. For the same molecule, the concentration for a half-maximal effect (EC50) on D(2) dopamine receptor [7] (read-out: EC50) came out at 3 nM; in test [8] (read-out: EC50) it was 6.5 nM.
Regarding `CCCN(CCc1ccc(NC(=O)CCc2cn(CCCCCCNC(=O)COc3cncc(C#Cc4csc(C)n4)c3)nn2)cc1)C1CCc2c(O)cccc2C1` (stereo unspecified), the Ki on D(2) dopamine receptor [1] amounted to 295 nM; on D(2) dopamine receptor [4], 142 nM. For the same molecule, the results for the EC50 (at D(2) dopamine receptor [7] (read-out: EC50); in test [8] (read-out: EC50)) were 7.6 nM and 20 nM, respectively. The IC50 in test [3] turned out to be 1600 nM.
On to `C#CCOc1ccc(CN2CCN(c3ccccc3OC)CC2)cc1OC`, for which the Ki at D(2) dopamine receptor [1] stood at 77 nM; at D(2) dopamine receptor [4], 69 nM. Also, the concentration for a half-maximal effect (EC50) entry (on D(2) dopamine receptor [7]; in test [8]) was “Not Active” in each case.
Consider `COc1cc(CN2CCN(c3ccccc3OC)CC2)ccc1OCc1cn(CCCCCCCCCCN(C)CCCCCNC(=O)COc2cncc(C#Cc3csc(C)n3)c2)nn1`, for which the Ki came to 303 nM on D(2) dopamine receptor [1] and 115 nM at D(2) dopamine receptor [4]. The IC50 in test [3] amounted to 450 nM.
Take `COc1cc(CN2CCN(c3ccccc3OC)CC2)ccc1OCc1cn(CCCCCCCCCCN(C)CCCCCNC(=O)COc2cccc(C#Cc3csc(C)n3)c2)nn1`: the inhibition constant Ki amounted to 398 nM at D(2) dopamine receptor [1] and 252 nM at D(2) dopamine receptor [4]. In test [3], the half-maximal inhibitory concentration (IC50) was found to be 310 nM.
In the case of `COc1cc(CN2CCN(c3ccccc3OC)CC2)ccc1OCc1cn(CCOCCOCCOCCNC(=O)COc2cccc(C#Cc3csc(C)n3)c2)nn1`, the Ki at D(2) dopamine receptor [1] is 438 nM; on D(2) dopamine receptor [4], 251 nM. The IC50 in test [3] came to 1200 nM.
Take `COc1cc(CN2CCN(c3ccccc3OC)CC2)ccc1OCc1cn(CCOCCOCCOCCOCCOCCNC(=O)COc2cccc(C#Cc3csc(C)n3)c2)nn1`: the results for the Ki on D(2) dopamine receptor [1] and at D(2) dopamine receptor [4] were 352 nM and 186 nM, respectively. Further, in test [3], the IC50 turned out to be 900 nM.
For the molecule `Cc1nc(C#Cc2cncc(OCC(=O)NCCCCCN(C)CCCCCCCCN=[N+]=[N-])c2)cs1`, the Ki in test [2] came out at 5700 nM; in test [5], 5800 nM. Besides, the half-maximal inhibitory concentration (IC50) in test [3] was determined as 2600 nM; in test [6] it was 4500 nM.
As to `COc1cc(CN2CCN(c3ccccc3OC)CC2)ccc1OCc1cn(CCCCCCCCN(C)CCCCCNC(=O)COc2cccc(C#Cc3csc(C)n3)c2)nn1`, the figures for the Ki at D(2) dopamine receptor [1] and at D(2) dopamine receptor [4] were 147 nM and 94 nM, respectively. In addition, the IC50 in test [3] amounted to 240 nM.

Source of the values: ChEMBL document CHEMBL4229559, “Synthesis toward Bivalent Ligands for the Dopamine D2 and Metabotropic Glutamate 5 Receptors” (J Med Chem, 2018).
